Assay results: ChEMBL document CHEMBL5532699, “Design, docking optimization, and evaluation of biotin-PEG4-1,8-naphthalimide as a potent and safe antitumor agent with dual targeting of ferroptosis and DNA” (RSC Med Chem, 2024)

Key:
MDA-MB-231 = test: Antiproliferative activity against human MDA-MB-231 cells incubated for 48 hrs by MTT assay; format: functional, cell-based; conditions: MDA-MB-231, 48 h
Outline: (§1)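 Monolayer cells in DMEM with 10% FBS, penicillin and streptomycin, 37°C, 5% CO2. Exponentially growing cells were seeded in 96-well plates and exposed to compound for 48 h. MTT was then added for 4 h at 37°C. Medium was removed, formazan dissolved in DMSO, and OD read at 490 nm. Each plate had five replicate wells, and assays were repeated three times per line.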

HCT-116 = test: Antiproliferative activity against human HCT-116 cells incubated for 48 hrs by MTT assay; format: functional, cell-based; conditions: HCT-116, 48 h; outline: as §1
[1] = Cytotoxicity against HUVEC cells incubated for 48 hrs by MTT assay; format: toxicity, cell-based; conditions: human; outline: as §1
U-251 [2] = test: Antiproliferative activity against human U-251 cells incubated for 48 hrs by MTT assay; format: functional, cell-based; conditions: U-251, 48 h; outline: as §1
A549 = test: Antiproliferative activity against human A549 cells incubated for 48 hrs by MTT assay; format: functional, cell-based; conditions: A549, 48 h; outline: as §1
[3] = Cytotoxicity against HK-2 cells incubated for 48 hrs by MTT assay; format: toxicity, cell-based; conditions: human; outline: as §1
[4] = Toxicity in nude mouse xenografted with human MGC-803 cells assessed as pathological changes in spleen at 5 mg/kg, ip administered once every two days for 21 days by H and E staining based analysis; format: organism-based; conditions: in vivo, 504 h, time 21 day
Outline: (§2)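 Major organs from MGC-803 xenograft nude mice (i.p. dosing in 5% DMSO/saline every 2 days, n = 6) were stained with haematoxylin-eosin and examined at 200×.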

U-251 [5] = test: Antitumor activity against human U-251 cells xenografted in nude mouse assessed as tumor inhibition ratio at 10 mg/kg, ip administered once every two days for 21 days relative to control; format: functional; conditions: U-251, 504 h, time 21 day
Outline: (§3)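 1×10^6 tumour cells were injected subcutaneously into the right flank of nude mice. At a mean tumour volume of 60–80 mm³, mice were randomised into solvent control and treated groups (n = 6). Compound in 5% v/v DMSO/saline was given i.p. every 2 days. Tumour length and width were measured, V = lw²/2, and tumour weight was recorded.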

[6] = Toxicity in nude mouse xenografted with human MGC-803 cells assessed as pathological changes in heart at 5 mg/kg, ip administered once every two days for 21 days by H and E staining based analysis; format: organism-based; conditions: in vivo, 504 h, time 21 day; outline: as §2
[7] = Toxicity in nude mouse xenografted with human U-251 cells assessed as decrease in body weight at 10 mg/kg, ip administered once every two days for 21 days; format: organism-based; conditions: in vivo, 504 h, time 21 day
Outline: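 Subcutaneous xenograft in nude mice (1×10^6 cells, right flank). At 60–80 mm³, mice were randomised (n = 6 per group) to solvent control or treatment. Compound in 5% v/v DMSO/saline was given i.p. once every 2 days. Body weight was recorded as the indicator of systemic toxicity.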

[8] = Metabolic stability in male CD-1 mouse liver microsomes assessed as half life at 2 uM incubated for 60 min in the presence of NADPH by LC-MS/MS analysis; format: ADME, Microsome
Outline: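 Male CD-1 mouse liver microsomes at 0.5 mg/mL final in 100 mM phosphate buffer, pH 7.4. Mixture was preincubated with 1 mM NADPH (PBS only for the negative control) for 10 min at 37°C. Reaction was started with test compound at 2 µM final. Aliquots were taken at 0.5, 15, 30, 45 and 60 min into cold methanol with internal standard, centrifuged, and the supernatant analysed by LC-MS/MS.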

[9] = Toxicity in nude mouse xenografted with human MGC-803 cells assessed as pathological changes in lung at 5 mg/kg, ip administered once every two days for 21 days by H and E staining based analysis; format: organism-based; conditions: in vivo, 504 h, time 21 day; outline: as §2
[10] = Toxicity in nude mouse xenografted with human U-251 cells assessed as decrease in animal movement at 10 mg/kg, ip administered once every two days for 21 days; format: organism-based; conditions: in vivo, 504 h, time 21 day
T-24 = test: Antiproliferative activity against human T24 cells incubated for 48 hrs by MTT assay; format: functional, cell-based; conditions: T-24, 48 h; outline: as §1
MGC-803 [11] = test: Antiproliferative activity against human MGC-803 cells incubated for 48 hrs by MTT assay; format: functional, cell-based; conditions: MGC-803, 48 h
Outline: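 Cells kept as monolayers in DMEM with 10% FBS, streptomycin and penicillin, 37°C, 5% CO₂. Exponentially growing cells seeded in 96-well plates, exposed 48 h, then MTT (10 mg/mL stock) for 4 h at 37°C. Medium removed, formazan dissolved in DMSO, OD read at 490 nm. Five wells per condition; each cell line run three times.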

MGC-803 [12] = test: Antitumor activity against human MGC-803 cells xenografted in nude mouse assessed as tumor inhibition ratio at 5 mg/kg, ip administered once every two days for 21 days relative to control; format: functional; conditions: MGC-803, 504 h, time 21 day; outline: as §3
[13] = Toxicity in nude mouse xenografted with human MGC-803 cells assessed as pathological changes in liver at 5 mg/kg, ip administered once every two days for 21 days by H and E staining based analysis; format: organism-based; conditions: in vivo, 504 h, time 21 day; outline: as §2
[14] = Toxicity in nude mouse xenografted with human U-251 cells assessed as decrease in body weight at 25 mg/kg, ip administered once every two days for 21 days; format: organism-based; conditions: in vivo, 504 h, time 21 day
Outline: (§4)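 1×10^6 tumor cells injected s.c. into the right flank of nude mice. At mean tumor volume 60–80 mm³, animals randomized to vehicle or treatment groups (n = 6). Compound in 5% v/v DMSO/saline given i.p. every 2 days. Tumor size and weight recorded; volume = lw²/2 from length and width. Body weight tracked as the systemic toxicity index.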

[15] = Toxicity in nude mouse xenografted with human U-251 cells assessed as decrease in animal movement at 25 mg/kg, ip administered once every two days for 21 days; format: organism-based; conditions: in vivo, 504 h, time 21 day; outline: as §4
U-251 [16] = test: Antitumor activity against human U-251 cells xenografted in nude mouse assessed as tumor inhibition ratio at 25 mg/kg, ip administered once every two days for 21 days relative to control; format: functional; conditions: U-251, 504 h, time 21 day; outline: as §4
U-251 [17] = test: Antitumor activity against human U-251 cells xenografted in nude mouse assessed as tumor inhibition ratio at 5 mg/kg, ip administered once every two days for 21 days relative to control; format: functional; conditions: U-251, 504 h, time 21 day; outline: as §4

| Structure (SMILES) | IC50 (MDA-MB-231) | IC50 (HCT-116) | IC50 at 48 h [1] | IC50 (U-251 [2]) | IC50 (A549) | IC50 at 48 h [3] | IC50 (T-24) | inhibition in vivo at 5 mg/kg (MGC-803 [12]) | also measured |
| --- | --- | --- | --- | --- | --- | --- | --- | --- | --- |
| CN(C)CCN1C(=O)c2cccc3cc([N+](=O)[O-])cc(c23)C1=O [MITONAFIDE] | 7.59 µM | 12.2 µM | 5.9 µM | 9.68 µM | 3.6 µM | 2.13 µM | – | – | – |
| CN(C)CCN1C(=O)c2cccc3c(N4CCNCC4)ccc(c23)C1=O | 0.96 µM | 7.15 µM | 1.99 µM | 10.5 µM | 13.5 µM | 6.38 µM | 5.86 µM | 40.3% | Activity [4]: Non-Toxic; inhibition in vivo at 10 mg/kg (U-251 [5]): 71.5%; Activity [6]: Non-Toxic; Activity [7]: Toxic; half-life at 2 µM [8]: > 3.08 h; Activity [9]: Non-Toxic; Activity [10]: Toxic; IC50 (MGC-803 [11]): 1.72 µM; Activity [13]: Non-Toxic |
| Cn1nnc2c(C(N)=O)ncn2c1=O [TEMOZOLOMIDE] | – | – | – | > 50 µM | – | – | – | – | Activity [14]: Toxic; Activity [15]: Toxic; inhibition in vivo at 25 mg/kg (U-251 [16]): 74.2% |
| CN(C)CCN1C(=O)c2cccc3cc(N)cc(c23)C1=O [AMONAFIDE] | 21.1 µM | 25.7 µM | 21.9 µM | > 50 µM | 12.4 µM | 27.2 µM | 7.94 µM | 42.2% | inhibition in vivo at 5 mg/kg (U-251 [17]): 35.4% |
